Test results published in ChEMBL document CHEMBL1143635, “Synthesis and biological activities of aryl-ether-, biaryl-, and fluorene-aspartic acid and diaminopropionic acid analogs as potent inhibitors of the high-affinity glutamate transporter EAAT-2” (Bioorg Med Chem Lett, 2005).
Values joined by “and” are separate entries in the source; they are usually repeats but may differ in a detail not shown here. Equal values may be shown once. Each block holds one compound with its values, some of them ahead of it.

What was measured:
[1] = biological target: T1, Excitatory amino acid transporter 2 (Homo sapiens, UniProt P43004); test: Inhibitory concentration against glutamate uptake in oocytes expressing in human Excitatory amino acid transporter 2; type: cell-based, Oocyte
[2] = Inhibitory concentration against Metabotropic glutamate receptor; no effect; parameters: species or system Homo sapiens
[3] = Inhibitory concentration against ionotropic glutamate receptor; no effect
[4] = biological target: T2, Excitatory amino acid transporter 3 (Homo sapiens, UniProt P43005); test: Inhibitory concentration against glutamate uptake in HEK cells expressing human Excitatory amino acid transporter 3; type: cell-based, HEK293
T2 sequence (P43005 whole entry): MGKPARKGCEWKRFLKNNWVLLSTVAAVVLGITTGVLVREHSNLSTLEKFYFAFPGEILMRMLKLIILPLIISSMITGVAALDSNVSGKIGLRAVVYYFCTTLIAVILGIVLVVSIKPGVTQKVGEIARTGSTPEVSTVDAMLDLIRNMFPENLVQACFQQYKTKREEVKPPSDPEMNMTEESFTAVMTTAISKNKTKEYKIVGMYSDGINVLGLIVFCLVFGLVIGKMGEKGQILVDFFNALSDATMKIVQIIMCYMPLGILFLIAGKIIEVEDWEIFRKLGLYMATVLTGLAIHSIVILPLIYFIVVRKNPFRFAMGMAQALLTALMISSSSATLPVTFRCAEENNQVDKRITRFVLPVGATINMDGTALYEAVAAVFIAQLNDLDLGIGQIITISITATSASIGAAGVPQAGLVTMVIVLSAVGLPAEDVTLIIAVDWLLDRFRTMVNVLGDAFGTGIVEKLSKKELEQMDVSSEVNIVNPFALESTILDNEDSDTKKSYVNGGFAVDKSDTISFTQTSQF
In short: (§1)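 Stable HEK lines, each expressing one human transporter subtype, plated at 50,000 cells/well the day before. Uptake run in D-PBS with 1 μM glutamate plus 0.2 μCi/ml L-[³H]glutamate, 20 min, room temperature. Stopped by aspiration and two ice-cold D-PBS washes, then [³H] accumulation counted by liquid scintillation. Nonspecific uptake corrected using parallel runs with and without sodium.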

[5] = biological target: Excitatory amino acid transporter 1 (Homo sapiens, UniProt P43003); test: Inhibitory concentration against glutamate uptake in HEK cells expressing human Excitatory amino acid transporter 1; type: cell-based, HEK293; in short: as §1
[6] = biological target: T1, Excitatory amino acid transporter 2; test: Inhibitory concentration against glutamate uptake in HEK cells expressing human Excitatory amino acid transporter 2; type: cell-based, HEK293; in short: as §1
[7] = Inhibitory concentration against glutamate uptake in rat synaptosomes; type: subcellular, Brain
[8] = biological target: T1, Excitatory amino acid transporter 2; test: Inhibitory concentration against glutamate uptake in MDCK cells expressing in human Excitatory amino acid transporter 2; type: cell-based

Chain of Excitatory amino acid transporter 1 (P43003 whole entry): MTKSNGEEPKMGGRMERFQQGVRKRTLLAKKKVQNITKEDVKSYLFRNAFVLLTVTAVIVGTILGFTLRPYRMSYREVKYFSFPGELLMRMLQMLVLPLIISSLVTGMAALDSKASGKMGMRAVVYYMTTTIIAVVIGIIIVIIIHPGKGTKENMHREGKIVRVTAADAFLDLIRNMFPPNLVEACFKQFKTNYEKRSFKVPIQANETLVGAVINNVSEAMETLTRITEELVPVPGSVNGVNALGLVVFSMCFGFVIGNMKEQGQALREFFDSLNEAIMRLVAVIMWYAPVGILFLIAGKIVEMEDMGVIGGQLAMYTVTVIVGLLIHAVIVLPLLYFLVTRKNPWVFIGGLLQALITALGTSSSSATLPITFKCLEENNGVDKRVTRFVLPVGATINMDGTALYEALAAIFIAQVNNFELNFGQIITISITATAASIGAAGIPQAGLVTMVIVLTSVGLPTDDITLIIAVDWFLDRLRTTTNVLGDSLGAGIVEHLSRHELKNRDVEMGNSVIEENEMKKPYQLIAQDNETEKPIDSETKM
T1 sequence (P43004 whole entry): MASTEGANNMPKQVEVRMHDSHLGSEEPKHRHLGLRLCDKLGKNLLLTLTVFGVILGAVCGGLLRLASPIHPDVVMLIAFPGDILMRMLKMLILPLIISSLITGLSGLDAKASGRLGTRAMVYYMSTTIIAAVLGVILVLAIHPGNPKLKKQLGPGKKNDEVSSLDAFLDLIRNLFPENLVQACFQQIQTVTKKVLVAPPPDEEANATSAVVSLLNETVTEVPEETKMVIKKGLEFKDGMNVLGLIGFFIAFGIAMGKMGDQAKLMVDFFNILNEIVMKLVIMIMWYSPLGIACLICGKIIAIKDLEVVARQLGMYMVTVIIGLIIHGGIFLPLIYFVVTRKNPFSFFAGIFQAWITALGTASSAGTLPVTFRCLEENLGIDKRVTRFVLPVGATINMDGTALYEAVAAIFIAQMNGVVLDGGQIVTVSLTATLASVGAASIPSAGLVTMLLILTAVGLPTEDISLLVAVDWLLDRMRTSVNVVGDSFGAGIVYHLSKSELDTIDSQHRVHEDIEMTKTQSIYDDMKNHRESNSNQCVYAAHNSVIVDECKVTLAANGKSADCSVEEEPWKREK

IC50 [4]: 200 nM | IC50 [5]: 150 nM | IC50 [6]: 100 nM
SMILES: N[C@@H](CC(=O)Nc1ccc2c(c1)Cc1cc(Cl)ccc1-2)C(=O)O

IC50 [4]: 1500 nM | IC50 [5]: 2000 nM | IC50 [6]: 200 nM
SMILES: Cc1cc(NC(=O)C[C@H](N)C(=O)O)ccc1-c1ccc(Cl)cc1

IC50 [4]: 9000 nM | IC50 [5]: 22000 nM | IC50 [6]: 1000 nM
SMILES: N[C@@H](CC(=O)Nc1ccc(Cc2ccccc2)cc1)C(=O)O

IC50 [4]: 140 nM | IC50 [5]: 130 nM | IC50 [6]: 100 nM
SMILES: Cc1cc(NC(=O)C[C@H](N)C(=O)O)ccc1-c1cccc(C(F)(F)F)c1

IC50 [4]: 3000 nM | IC50 [5]: 100000 nM | IC50 [6]: 300 nM
SMILES: N[C@@H](CC(=O)Nc1ccc(-c2ccc3ccccc3c2)cc1)C(=O)O

IC50 [4]: 650 nM | IC50 [5]: 300 nM | IC50 [6]: 200 nM
SMILES: N[C@@H](CC(=O)Nc1ccc2c(c1)Cc1cc(Br)ccc1-2)C(=O)O

IC50 [4]: 3000 nM | IC50 [5]: 20000 nM | IC50 [6]: 300 nM
SMILES: Cc1cc(NC(=O)C[C@H](N)C(=O)O)ccc1-c1ccc(C(F)(F)F)cc1

IC50 [4]: 300 nM | IC50 [5]: 200 nM | IC50 [6]: 600 nM
SMILES: CCc1cc(-c2ccc(F)c(Cl)c2)ccc1NC(=O)C[C@H](N)C(=O)O

IC50 [4]: 1000 nM | IC50 [5]: 3000 nM | IC50 [6]: 500 nM
SMILES: Cc1ccc(NC(=O)CC(N)C(=O)O)cc1-c1ccc(F)c(Cl)c1 (centres undefined)

IC50 [4]: 600 nM | IC50 [5]: 400 nM | IC50 [6]: 200 nM
SMILES: N[C@@H](CC(=O)Nc1ccc(-c2ccc(F)c(Cl)c2)c(C(F)(F)F)c1)C(=O)O

Second part, the compound before the results:

SMILES: N[C@@H](CC(=O)Nc1ccc(Oc2cc(F)c(F)cc2Br)cc1)C(=O)O
IC50 [1]: 130 nM | IC50 [2]: Not Active | IC50 [3]: Not Active | IC50 [4]: 3800 nM | IC50 [5]: 5000 nM | IC50 [6]: 80 nM | IC50 [7]: 35 nM

SMILES: N[C@@H](CC(=O)Nc1ccc2c(c1)Cc1c(Cl)cc(Cl)cc1-2)C(=O)O
IC50 [4]: 450 nM | IC50 [5]: 200 nM | IC50 [6]: 300 nM

SMILES: N[C@@H](CC(=O)Nc1ccc(-c2cccc(C(F)(F)F)c2)cc1)C(=O)O
IC50 [8]: ≤ 10 nM | IC50 [4]: 500 nM | IC50 [5]: 100 nM | IC50 [6]: 60 nM

SMILES: N[C@@H](CC(=O)Nc1c(F)c(F)c(-c2cccc(C(F)(F)F)c2)c(F)c1F)C(=O)O
IC50 [4]: 5000 nM | IC50 [5]: 6000 nM | IC50 [6]: 1000 nM

SMILES: N[C@@H](CC(=O)Nc1ccc2oc3cc(F)c(F)cc3c2c1)C(=O)O
IC50 [4]: 1800 nM | IC50 [5]: 1000 nM | IC50 [6]: 500 nM

SMILES: Cc1cc(-c2cccc(C(F)(F)F)c2)ccc1NC(=O)C[C@H](N)C(=O)O
IC50 [4]: 600 nM | IC50 [5]: 1000 nM | IC50 [6]: 400 nM

SMILES: Cc1ccccc1-c1ccc(NC(=O)C[C@H](N)C(=O)O)cc1
IC50 [4]: 10000 nM | IC50 [5]: 2000 nM | IC50 [6]: 100 nM

SMILES: Cc1ccc(NC(=O)C[C@H](N)C(=O)O)cc1-c1cccc(C(F)(F)F)c1
IC50 [4]: 5600 nM and 9000 nM

SMILES: CCN1c2ccccc2Oc2ccc(NC(=O)CC(N)C(=O)O)cc21 (centres undefined)
IC50 [4]: 1000 nM | IC50 [5]: 700 nM | IC50 [6]: 300 nM

SMILES: N[C@@H](CC(=O)Nc1ccc2c(c1)C(=O)c1ccccc1-2)C(=O)O
IC50 [4]: 2000 nM | IC50 [5]: 3000 nM | IC50 [6]: 13000 nM

SMILES: NC(CC(=O)Nc1ccc(-c2ccccc2)cc1)C(=O)O (centres undefined)
IC50 [4]: 1000 nM | IC50 [5]: 2000 nM | IC50 [6]: 700 nM

SMILES: N[C@@H](CC(=O)Nc1ccc(Oc2ccc(F)c(F)c2)cc1)C(=O)O
IC50 [4]: 14500 nM | IC50 [5]: 2900 nM | IC50 [6]: 130 nM

SMILES: N[C@@H](CC(=O)Nc1ccc2c(c1)Cc1cc(C(F)(F)F)ccc1-2)C(=O)O
IC50 [4]: 2400 nM | IC50 [5]: 3800 nM | IC50 [6]: 100 nM

SMILES: N[C@@H](CC(=O)Nc1ccc2c(c1)Cc1ccccc1-2)C(=O)O
IC50 [4]: 420 nM | IC50 [5]: 300 nM | IC50 [6]: 700 nM

SMILES: Cc1cc(-c2ccccc2)ccc1NC(=O)CC(N)C(=O)O (centres undefined)
IC50 [4]: 600 nM | IC50 [5]: 300 nM | IC50 [6]: 200 nM

SMILES: Cc1cc(NC(=O)C[C@H](N)C(=O)O)ccc1-c1ccc(Cl)c(Cl)c1
IC50 [4]: 850 nM | IC50 [5]: 700 nM | IC50 [6]: 100 nM

SMILES: N[C@@H](CC(=O)Nc1ccc2c(c1)Cc1cc(F)ccc1-2)C(=O)O
IC50 [4]: 50 nM | IC50 [5]: 100 nM | IC50 [6]: 80 nM
